Laboratory results as given in ChEMBL document CHEMBL1629675, “Novel inhibitor of Plasmodium histone deacetylase that cures P. berghei-infected mice” (Antimicrob Agents Chemother, 2009).
Calls of active or inactive are those of the source. The calls are words filed in the database; no cut-off is given here.

What was measured:
[1] = test system: Plasmodium berghei; test: Antimalarial activity against Plasmodium berghei infected in mouse assessed as decrease in parasites in blood at 5 mg/kg, ip administered as splited dose compound with drawn on day 4 measured on day 20
[2] = test system: Plasmodium berghei; test: Antimalarial activity against Plasmodium berghei infected in mouse assessed as decrease in decline in hematocrit rate at 50 mg/kg, […] as splited dose compound with drawn on day 4 measured after 6 weeks; type: functional, organism-based; parameters: dose 50 mg/kg
Summary of the method: (§1)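 ICR mice (five per group) infected intraperitoneally with 10^6 P. berghei NK56 parasites from a donor mouse, then dosed intraperitoneally with 0, 0.05, 0.5, 5 or 50 mg/kg/day split into two doses for 4 days. Parasitemia was read from Giemsa-stained tail-blood thin smears on day 4 (1,500 cells, two microscopists), with Sybr green confirming negative slides. Parasitemia and hematocrit were taken every 4 days over 6 weeks.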

[3] = test system: Plasmodium berghei; test: Antimalarial activity against Plasmodium berghei infected in mouse assessed as decrease in parasites in blood at 0.5 mg/kg, ip administered as splited dose compound with drawn on day 4 measured on day 8
[4] = test system: Plasmodium berghei; test: Antimalarial activity against Plasmodium berghei infected in mouse assessed as decrease in parasites in blood at 50 mg/kg, ip administered as splited dose compound with drawn on day 4 measured after 6 weeks
[5] = test system: Plasmodium berghei; test: Antimalarial activity against Plasmodium berghei infected in mouse assessed as decrease in parasites in blood at 0.5 mg/kg, ip administered as splited dose measured on day 4 relative to control
[6] = test system: Plasmodium berghei; test: Antimalarial activity against Plasmodium berghei infected in mouse assessed as decrease in parasites in blood at 5 mg/kg, ip administered as splited dose measured on day 4 relative to control
[7] = test system: Plasmodium berghei; test: Antimalarial activity against Plasmodium berghei infected in mouse assessed as decrease in decline in hematocrit rate at 0.5 mg/kg, […] as splited dose compound with drawn on day 4 measured on day 8; type: functional, organism-based; parameters: dose 0.5 mg/kg
Summary of the method: as §1

[8] = test system: Plasmodium falciparum; test: Antimalarial activity against Plasmodium falciparum 3D7 assessed as parasite regrowth measured after 3 days of compound withdrawal at 2.5 nM by standard growth inhibition assay; type: functional, organism-based
Summary of the method: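 Synchronized 3D7 cultures were exposed to 2.5 nM drug, continuously or over a limited interval, and then the drug was removed. Parasitemia was measured by FACS of Sybr green-stained cells every 12 h for 4 days. Growth inhibition was calculated against 0.1% Me2SO-treated controls. Representative of three experiments.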

[9] = test system: Plasmodium berghei; test: Antimalarial activity against Plasmodium berghei infected in mouse assessed as decrease in parasites in blood at 0.05 mg/kg, ip administered as splited dose measured on day 4
[10] = test system: Plasmodium falciparum; test: Antimalarial activity against Plasmodium falciparum HB3 assessed as parasite growth inhibition after 48 hrs by standard growth inhibition assay; type: functional, organism-based; details: Plasmodium falciparum, HB3, 48 h
[11] = test system: Plasmodium falciparum; test: Antimalarial activity against sPlasmodium falciparum VS/1 assessed as parasite growth inhibition after 48 hrs by standard growth inhibition assay; type: functional
[12] = test system: Plasmodium falciparum; test: Antimalarial activity against Plasmodium falciparum 7G8 assessed as parasite growth inhibition after 48 hrs by standard growth inhibition assay; type: functional, organism-based
[13] = test system: Plasmodium falciparum; test: Antimalarial activity against Plasmodium falciparum FCR3 assessed as parasite growth inhibition after 48 hrs by standard growth inhibition assay; type: functional, FCR-3/Gambia; details: Plasmodium falciparum, FCR-3/Gambia, 48 h
[14] = biological target: Histone deacetylase; test: Inhibition of human HDAC in HeLa cells by fluorescent activity assay; type: cell-based
[15] = test system: Plasmodium falciparum; test: Inhibition of HDAC in Plasmodium falciparum 3D7 by fluorescent activity assay; type: organism-based
[16] = test system: Plasmodium falciparum; test: Antimalarial activity against chloroquine-sensitive Plasmodium falciparum 3D7 assessed as parasite growth inhibition after 48 hrs by standard growth inhibition assay; type: functional, organism-based; details: Plasmodium falciparum, 3D7, 48 h
[17] = test system: Plasmodium falciparum; test: Antimalarial activity against Plasmodium falciparum Dd2 assessed as parasite growth inhibition after 48 hrs by standard growth inhibition assay; type: functional, organism-based; details: Plasmodium falciparum, Dd2, 48 h
[18] = test system: Plasmodium falciparum; test: Antimalarial activity against chloroquine-resistant Plasmodium falciparum FCB1 assessed as parasite growth inhibition after 48 hrs by standard growth inhibition assay; type: functional, organism-based, FcB1/Columbia; details: Plasmodium falciparum, FcB1/Columbia, 48 h
Summary of the method: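 Ring-stage cultures of P. falciparum (3D7, FCB1) in RBCs, 2% hematocrit, at 1% parasitemia, incubated 48 h at 37°C in 90% N2/5% O2/5% CO2 with compound; 0.1% Me2SO control, uninfected-RBC background. Parasitemia counted by FACS on 100,000 Sybr green-stained cells; accepted only if controls grew ≥3-fold. Growth inhibition from background-corrected ratio to control. Triplicate, repeated at least twice.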

[19] = test system: Plasmodium berghei; test: Antimalarial activity against Plasmodium berghei infected in iv dosed mouse assessed as decrease in parasites in blood; type: functional, organism-based; details: in the assay text read “ip dosed” for “iv dosed”
Summary of the method: as §1

[20] = test system: Mus musculus; test: Toxicity in ICR mouse assessed as mild increase in erythroid mass after 5 days at 0.5 to 50 mg/kg, iv once daily; type: organism-based, Erythrocyte; parameters: dose 0.5-50 mg/kg, route intravenous; details: in vivo, 120 h
[21] = test system: Mus musculus; test: Toxicity in ICR mouse assessed as mild increase in erythroid mass after 14 days at 5 to 50 mg/kg, iv once daily; type: organism-based, Erythrocyte; parameters: dose 5-50 mg/kg, route intravenous; details: in vivo, 336 h
[22] = test system: Mus musculus; test: Toxicity in ICR mouse assessed as death after 14 days at 5 to 100 mg/kg, iv once daily; type: organism-based; parameters: dose 5-100 mg/kg, route intravenous; details: in vivo, 336 h
[23] = test system: Plasmodium falciparum; test: Antimalarial activity against Plasmodium falciparum 3D7 trophozoites assessed as parasite growth inhibition at […] nM measured at end of the experiment by standard growth inhibition assay; type: functional
[24] = test system: Plasmodium falciparum; test: Antimalarial activity against Plasmodium falciparum 3D7 rings assessed as parasite growth inhibition at […] nM measured at end of the experiment by standard growth inhibition assay; type: functional
[25] = test system: Plasmodium berghei; test: Antimalarial activity against Plasmodium berghei infected in mouse assessed as mouse survival days at 0.5 mg/kg, […] as splited dose measured on day 4 relative to control; type: functional
Summary of the method: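 P. berghei NK56 blood from donor ICR mice (≥10% parasitemia), diluted in PBS; 10^6 parasites given ip to groups of five ICR mice. Treatment started simultaneously: ip, 0, 0.05, 0.5, 5 or 50 mg/kg/day in two daily doses for 4 days. Mice monitored up to 6 weeks or until death; survival counted from treatment start; paired Student t test.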

[26] = test system: Mus musculus; test: Toxicity in ICR mouse assessed as clinical signs of distress after 14 days at 5 to 100 mg/kg, iv once daily; type: organism-based; parameters: dose 5-100 mg/kg, route intravenous; details: in vivo, 336 h
[27] = test system: Plasmodium falciparum; test: Antimalarial activity against Plasmodium falciparum 3D7 rings assessed as parasite growth inhibition at […] nM after 14 hrs by standard growth inhibition assay; details: 3D7, 14 h
[28] = test system: Mus musculus; test: Toxicity in ICR mouse assessed as moderate increase in erythroid mass after 5 days at 0.5 to 100 mg/kg, iv once daily; type: organism-based, Erythrocyte; parameters: dose 0.5-100 mg/kg, route intravenous; details: in vivo, 120 h
[29] = test system: Mus musculus; test: Toxicity in ICR mouse assessed as moderate increase in erythroid mass after 14 days at 5 to 50 mg/kg, iv once daily; type: organism-based, Erythrocyte; parameters: dose 5-50 mg/kg, route intravenous; details: in vivo, 336 h
[30] = test system: Plasmodium falciparum; test: Antimalarial activity against Plasmodium falciparum 3D7 schizonts assessed as parasite growth inhibition at […] nM after 14 hrs by standard growth inhibition assay; details: 3D7, 14 h
[31] = test system: Mus musculus; test: Toxicity in ICR mouse assessed as clinical signs of distress after 5 days at 0.5 to 100 mg/kg, iv once daily; type: organism-based; parameters: dose 0.5-100 mg/kg, route intravenous; details: in vivo, 120 h
[32] = test system: Mus musculus; test: Toxicity in ICR mouse assessed as severe increase in erythroid mass after 5 days at 0.5 to 100 mg/kg, iv once daily; type: organism-based, Erythrocyte; parameters: dose 0.5-100 mg/kg, route intravenous; details: in vivo, 120 h
[33] = test system: Mus musculus; test: Toxicity in ICR mouse assessed as severe increase in erythroid mass after 14 days at 5 to 100 mg/kg, iv once daily; type: organism-based, Erythrocyte; parameters: dose 5-100 mg/kg, route intravenous; details: in vivo, 336 h
[34] = test system: Mus musculus; test: Toxicity in ICR mouse assessed as death after 5 days at 0.5 to 100 mg/kg, iv once daily; type: organism-based; parameters: dose 0.5-100 mg/kg, route intravenous; details: in vivo, 120 h
[35] = test system: Plasmodium falciparum; test: Antimalarial activity against Plasmodium falciparum 3D7 trophozoites assessed as parasite growth inhibition at […] nM after 14 hrs by standard growth inhibition assay; details: 3D7, 14 h
[36] = test system: Plasmodium falciparum; test: Antimalarial activity against Plasmodium falciparum 3D7 schizonts assessed as parasite growth inhibition at […] nM measured at end of the experiment by standard growth inhibition assay; type: functional
[37] = Plasmodium falciparum, VS/1, 48 h
[38] = Plasmodium falciparum, 7G8, 48 h

## Nc1cccc(-c2csc(NC(=O)CCCCCCC(=O)NO)n2)c1 [listing 1 of 2 here]
[1]
  Activity: inactive
[2]
  Activity: Active
[3]
  Activity: inactive
[4]
  Activity: Active
[5]
  Activity: Active
[6]
  Activity: Active
[7]
  Activity: Active
[8]
  Activity: Active
[9]
  Activity: inactive

## O=C(CCCCCC(=O)Nc1cccc2cccnc12)NS
[10]
  IC50: 8990 nM
[11]; [37]
  IC50: 9910 nM
[12]; [38]
  IC50: 5550 nM
[13]
  IC50: 6750 nM
[14]
  IC50: 44 nM
[15]; Plasmodium falciparum, 3D7
  IC50: 4560 nM
[16]
  IC50: 9750 nM
[17]
  IC50: 7550 nM
[18]
  IC50: 6780 nM

## Nc1cccc(-c2csc(NC(=O)CCCCCCC(=O)NO)n2)c1 [listing 2 of 2 here]
[19]
  IC50: 0.5 mg/kg/day
[11]
  IC50: 1 nM
[12]
  IC50: 0.4 nM
[20]
  Activity: Non-toxic
[21]
  Activity: Non-toxic
[22]
  Activity: Non-toxic
[23]
  inhibition at 0.00125 µM: 25%
[24]
  inhibition at 0.00125 µM: < 5%
[25]
  Survival: 23.6 days
[26]
  Activity: Non-toxic
[14]
  IC50: 3.9 nM
[27]
  inhibition at 0.00125 µM: 15%
[15]
  IC50: 0.23 nM
[28]
  Activity: Non-toxic
[29]
  Activity: Non-toxic
[30]
  inhibition at 0.00125 µM: 25%
[31]
  Activity: Non-toxic
[32]
  Activity: Non-toxic
[33]
  Activity: Non-toxic
[34]
  Activity: Non-toxic
[35]
  inhibition at 0.00125 µM: 35%
[36]
  inhibition at 0.00125 µM: 20%

## O=C(CCCCCCC(=O)Nc1ccc(-c2ccccc2)cc1)NO
[10]
  IC50: 110 nM
[11]; [37]
  IC50: 115 nM
[12]; [38]
  IC50: 100 nM
[13]
  IC50: 115 nM
[15]; Plasmodium falciparum, 3D7
  IC50: 60 nM
[16]
  IC50: 129 nM
[17]
  IC50: 85 nM
[18]
  IC50: 80 nM
